Test results published in ChEMBL document CHEMBL1629690, “Development of hexadecyloxypropyl tenofovir (CMX157) for treatment of infection caused by wild-type and nucleoside/nucleotide-resistant HIV” (Antimicrob Agents Chemother, 2010).

What was measured:
[1] = tested on: Human immunodeficiency virus 1; assay: Antiviral activity against HIV1 isolate 056 expressing wild type reverse transcriptase gene by phenosense assay; format: functional, organism-based; settings: Human immunodeficiency virus 1, isolate 056
Method in brief: (§1)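 In the PhenoSense recombinant virus assay, virus was tested against increasing drug concentrations. EC50 came from the inhibition curve and was compared with a drug-sensitive reference virus.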

[2] = tested on: Human immunodeficiency virus 1; assay: Antiviral activity against HIV1 isolate 057 expressing wild type reverse transcriptase gene by phenosense assay; format: functional, organism-based; settings: Human immunodeficiency virus 1, isolate 057; method in brief: as §1
[3] = tested on: Human immunodeficiency virus 1; assay: Antiviral activity against HIV1 isolate 060 harboring reverse transcriptase M41L/D67N/K70R/L210W/T215Y/K219E mutant gene by phenosense assay; format: functional, organism-based; settings: Human immunodeficiency virus 1, isolate 060
Method in brief: (§2)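 Recombinant-virus PhenoSense HIV assay run on a panel of 30 NRTI-resistant HIV-1 mutants and two wild-type viruses. Each virus is tested across increasing drug concentrations to give an inhibition curve and EC50. Fold change is the test recombinant EC50 divided by the EC50 of the drug-sensitive wild-type reference virus.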

[4] = tested on: Human immunodeficiency virus 1; assay: Antiviral activity against HIV1 isolate 061 harboring reverse transcriptase M41L/D67N/K70R/M184V/L210W/T215Y/K219E mutant gene by phenosense assay; format: functional, organism-based; settings: Human immunodeficiency virus 1, isolate 061; method in brief: as §2
[5] = tested on: Human immunodeficiency virus 1; assay: Antiviral activity against HIV1 isolate 067 harboring reverse transcriptase A62V/D67G/T69SVG/V75I/T215I mutant gene by phenosense assay; format: functional, organism-based; settings: Human immunodeficiency virus 1, isolate 067; method in brief: as §2
[6] = tested on: Human immunodeficiency virus 1; assay: Antiviral activity against HIV1 isolate 069 harboring reverse transcriptase D67E/T69SSG/V75M/M184V/L210W/T215Y mutant gene by phenosense assay; format: functional, organism-based; settings: Human immunodeficiency virus 1, isolate 069; method in brief: as §2
[7] = tested on: Human immunodeficiency virus 1; assay: Antiviral activity against HIV1 isolate 153 harboring reverse transcriptase L74V mutant gene by phenosense assay; format: functional, organism-based; settings: Human immunodeficiency virus 1, isolate 153; method in brief: as §2
[8] = tested on: Human immunodeficiency virus 1; assay: Antiviral activity against HIV1 isolate 157 harboring reverse transcriptase L74V/M184V mutant gene by phenosense assay; format: functional, organism-based; settings: Human immunodeficiency virus 1, isolate 157; method in brief: as §2
[9] = tested on: Human immunodeficiency virus 1; assay: Antiviral activity against HIV1 isolate 162 harboring reverse transcriptase A62V/V75I/F77L/Y115F/F116Y/Q151M/M184V mutant gene by phenosense assay; format: functional, organism-based; settings: Human immunodeficiency virus 1, isolate 162; method in brief: as §2
[10] = tested on: Human immunodeficiency virus 1; assay: Antiviral activity against HIV1 isolate 166 harboring reverse transcriptase L74V mutant gene obtained as site-directed mutant of NL4-3 by phenosense assay; format: functional, organism-based; settings: Human immunodeficiency virus 1, isolate 166; method in brief: as §2
[11] = tested on: Human immunodeficiency virus 1; assay: Antiviral activity against HIV1 isolate 180 harboring reverse transcriptase K65R mutant gene obtained as site-directed mutant of NL4-3 by phenosense assay; format: functional, organism-based; settings: Human immunodeficiency virus 1, isolate 180; method in brief: as §2
[12] = tested on: Human immunodeficiency virus 1; assay: Antiviral activity against HIV1 isolate 185 harboring reverse transcriptase T215Y mutant gene by phenosense assay; format: functional, organism-based; settings: Human immunodeficiency virus 1, isolate 185; method in brief: as §2
[13] = tested on: Human immunodeficiency virus 1; assay: Antiviral activity against HIV1 isolate 192 harboring reverse transcriptase M41L/T215Y mutant gene by phenosense assay; format: functional, organism-based; settings: Human immunodeficiency virus 1, isolate 192; method in brief: as §2
[14] = tested on: Human immunodeficiency virus 1; assay: Antiviral activity against HIV1 isolate 194 harboring reverse transcriptase M41L/T215Y/M184V mutant gene by phenosense assay; format: functional, organism-based; settings: Human immunodeficiency virus 1, isolate 194; method in brief: as §2
[15] = tested on: Human immunodeficiency virus 1; assay: Antiviral activity against HIV1 isolate 211 harboring reverse transcriptase D67N/K70R/T215F/K219E/M184V mutant gene by phenosense assay; format: functional, organism-based; settings: Human immunodeficiency virus 1, isolate 211
Method in brief: (§3)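 PhenoSense HIV recombinant virus assay: patient-derived HIV-1 with major NRTI resistance mutations tested against increasing drug concentrations to give inhibition curves. EC50 is the concentration giving 50% inhibition. Fold change is the test recombinant EC50 divided by the EC50 of a drug-sensitive wild-type reference virus. Panel of 30 NRTI-resistant isolates plus two wild-type viruses.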

[16] = tested on: Human immunodeficiency virus 1; assay: Antiviral activity against HIV1 isolate 212 harboring reverse transcriptase L210W/T215Y mutant gene by phenosense assay; format: functional, organism-based; settings: Human immunodeficiency virus 1, isolate 212; method in brief: as §3
[17] = tested on: Human immunodeficiency virus 1; assay: Antiviral activity against HIV1 isolate 217 harboring reverse transcriptase D67N/K70E/M184V mutant gene by phenosense assay; format: functional, organism-based; settings: Human immunodeficiency virus 1, isolate 217; method in brief: as §3
[18] = tested on: Human immunodeficiency virus 1; assay: Antiviral activity against HIV1 isolate 220 harboring reverse transcriptase K70E/M184V mutant gene by phenosense assay; format: functional, organism-based; settings: Human immunodeficiency virus 1, isolate 220; method in brief: as §3
[19] = tested on: Human immunodeficiency virus 1; assay: Antiviral activity against HIV1 isolate 060 harboring reverse transcriptase M41L/D67N/K70R/L210W/T215Y/K219E mutant gene by phenosense assay relative to wild type; format: functional; method in brief: as §2
[20] = tested on: Human immunodeficiency virus 1; assay: Antiviral activity against HIV1 isolate 061 harboring reverse transcriptase M41L/D67N/K70R/M184V/L210W/T215Y/K219E mutant gene by phenosense assay relative to wild type; format: functional; method in brief: as §2
[21] = tested on: Human immunodeficiency virus 1; assay: Antiviral activity against HIV1 isolate 063 harboring reverse transcriptase M41L/D67N/K70R/M184V/L210W/T215Y/K219E mutant gene by phenosense assay relative to wild type; format: functional; method in brief: as §2
[22] = tested on: Human immunodeficiency virus 1; assay: Antiviral activity against HIV1 isolate 066 harboring reverse transcriptase 184V mutant gene by phenosense assay relative to wild type; format: functional; method in brief: as §2
[23] = tested on: Human immunodeficiency virus 1; assay: Antiviral activity against HIV1 isolate 067 harboring reverse transcriptase A62V/D67G/T69SVG/V75I/T215I mutant gene by phenosense assay relative to wild type; format: functional; method in brief: as §2
[24] = tested on: Human immunodeficiency virus 1; assay: Antiviral activity against HIV1 isolate 071 harboring reverse transcriptase 65R/S68N/184V mutant gene by phenosense assay relative to wild type; format: functional; method in brief: as §2
[25] = tested on: Human immunodeficiency virus 1; assay: Antiviral activity against HIV1 isolate 157 harboring reverse transcriptase L74V/M184V mutant gene by phenosense assay relative to wild type; format: functional; method in brief: as §2
[26] = tested on: Human immunodeficiency virus 1; assay: Antiviral activity against HIV1 isolate 160 harboring reverse transcriptase S68G/V75(I/T)/F77L/Y115F/F116Y /Q151M mutant gene by phenosense assay relative to wild type; format: functional; method in brief: as §2
[27] = tested on: Human immunodeficiency virus 1; assay: Antiviral activity against HIV1 isolate 188 harboring reverse transcriptase T215Y/M184V mutant gene by phenosense assay relative to wild type; format: functional; method in brief: as §2
[28] = tested on: Human immunodeficiency virus 1; assay: Antiviral activity against HIV1 isolate 194 harboring reverse transcriptase M41L/T215Y/M184V mutant gene by phenosense assay relative to wild type; format: functional; method in brief: as §2
[29] = tested on: Human immunodeficiency virus 1; assay: Antiviral activity against HIV1 isolate 201 harboring reverse transcriptase M41L/L210W/T215Y mutant gene by phenosense assay relative to wild type; format: functional; method in brief: as §3
[30] = tested on: Human immunodeficiency virus 1; assay: Antiviral activity against HIV1 isolate 203 harboring reverse transcriptase M41L/L210W/T215Y/M184V mutant gene by phenosense assay relative to wild type; format: functional; method in brief: as §3
[31] = tested on: Human immunodeficiency virus 1; assay: Antiviral activity against HIV1 isolate 206 harboring reverse transcriptase D67N/K70R mutant gene by phenosense assay relative to wild type; format: functional; method in brief: as §3
[32] = tested on: Human immunodeficiency virus 1; assay: Antiviral activity against HIV1 isolate 211 harboring reverse transcriptase D67N/K70R/T215F/K219E/M184V mutant gene by phenosense assay relative to wild type; format: functional; method in brief: as §3
[33] = tested on: Human immunodeficiency virus 1; assay: Antiviral activity against HIV1 isolate 212 harboring reverse transcriptase L210W/T215Y mutant gene by phenosense assay relative to wild type; format: functional; method in brief: as §3
[34] = tested on: Human immunodeficiency virus 1; assay: Antiviral activity against HIV1 isolate 215 harboring reverse transcriptase D67N/K70E mutant gene by phenosense assay relative to wild type; format: functional; method in brief: as §3
[35] = tested on: Human immunodeficiency virus 1; assay: Antiviral activity against HIV1 isolate 217 harboring reverse transcriptase D67N/K70E/M184V mutant gene by phenosense assay relative to wild type; format: functional; method in brief: as §3
[36] = tested on: Human immunodeficiency virus 1; assay: Antiviral activity against HIV1 isolate 220 harboring reverse transcriptase K70E/M184V mutant gene by phenosense assay relative to wild type; format: functional; method in brief: as §3

Row | Structure (SMILES) | EC50 [1] | EC50 [2] | EC50 [3] | EC50 [4] | EC50 [5] | EC50 [6] | EC50 [7] | EC50 [8] | EC50 [9] | EC50 [10] | EC50 [11] | EC50 [12] | EC50 [13] | EC50 [14] | EC50 [15] | EC50 [16] | EC50 [17] | EC50 [18] | fold change (FC) [19] | fold change (FC) [20] | also measured
1 | Nc1nc(NC2CC2)c2ncn([C@H]3C=C[C@@H](CO)C3)c2n1 [ABACAVIR] | 1.5 µM | 1.7 µM | 11 µM | 22 µM | 33 µM | 47 µM | 3.4 µM | 9.2 µM | > 52 µM | 3.3 µM | 4.6 µM | 3.7 µM | 3.4 µM | 9.6 µM | 7.7 µM | 3.6 µM | 5.1 µM | 10 µM | 4.7 | 9.1 | fold change (FC) [21]: 7.9; fold change (FC) [22]: 2.7; fold change (FC) [23]: 18; fold change (FC) [24]: 6.6; fold change (FC) [25]: 5.2; fold change (FC) [26]: 19; fold change (FC) [27]: 4.3; fold change (FC) [28]: 5.4; fold change (FC) [29]: 2.4; fold change (FC) [30]: 4.6; fold change (FC) [31]: 1.4; fold change (FC) [32]: 4.4; fold change (FC) [33]: 2.1; fold change (FC) [34]: 1.4; fold change (FC) [35]: 2.9; fold change (FC) [36]: 5.9
2 | O=c1[nH]cnc2c1ncn2[C@H]1CC[C@@H](CO)O1 [DIDANOSINE] | 5.5 µM | 5.6 µM | 8.9 µM | 12 µM | 22 µM | 24 µM | 8.9 µM | 11 µM | 58 µM | 8.1 µM | 11 µM | 6.3 µM | 6.3 µM | 10 µM | 8.7 µM | 5.5 µM | 7.3 µM | 9.9 µM | 1.5 | 2.1 | fold change (FC) [21]: 2.1; fold change (FC) [22]: 1.4; fold change (FC) [23]: 4; fold change (FC) [24]: 2.6; fold change (FC) [25]: 2; fold change (FC) [26]: 12; fold change (FC) [27]: 1.4; fold change (FC) [28]: 1.8; fold change (FC) [29]: 1.1; fold change (FC) [30]: 1.5; fold change (FC) [31]: 1.2; fold change (FC) [32]: 1.6; fold change (FC) [33]: 1; fold change (FC) [34]: 1.4; fold change (FC) [35]: 1.3; fold change (FC) [36]: 1.8
